For assay [1], the target named is Pyruvate kinase PKLR (Homo sapiens) (UniProt P30613). Description: Activation of PKR assessed as pyruvate formation by fluorescent pyruvate kinase-lactate dehydrogenase coupled assay relative to control. More on the design: concentration or dose not given beside the values.
The target is the same in assay [2]. Description: Activation of PKR assessed as ATP product formation by luminescent pyruvate kinase-luciferase coupled assay relative to control. More on the design: concentration or dose not given beside the values. In a few lines:
(§1)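 Luciferase-coupled ATP production assay run as for PKM2: imidazole pH 7.2 buffer with KCl, MgCl2, Tween 20 and BSA, 0.1 mM ADP, 0.5 mM PEP, 1 h at r.t., Kinase-Glo luminescence. Enzyme final concentrations were PKM1 1 nM, PKL 0.1 nM, PKR 0.1 nM. % activation normalized to DMSO (neutral) and no-enzyme controls.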

For assay [3] the target is unchanged. Description: Activation of PKL assessed as pyruvate formation by fluorescent pyruvate kinase-lactate dehydrogenase coupled assay relative to control. Set-up: concentration or dose not given beside the values.
For assay [4] the target is unchanged. Description: Activation of PKL assessed as ATP product formation by luminescent pyruvate kinase-luciferase coupled assay relative to control. Set-up: concentration or dose not given beside the values. In a few lines:
as §1

The target in assay [5] is T1, Pyruvate kinase PKM (Homo sapiens, UniProt P14618). Put plainly: Activation of PKM2 assessed as ATP product formation by luminescent pyruvate kinase-luciferase coupled assay. An outline of the steps: (§2)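 Recombinant human PKM2 (0.1 nM final) in 50 mM imidazole pH 7.2, 50 mM KCl, 7 mM MgCl2, 0.01% Tween 20, 0.05% BSA; 0.1 mM ADP, 0.5 mM PEP; 1 h at r.t., then Kinase-Glo luciferase read of ATP formed. Activation % = (c−n)/(n−i)×100 against DMSO and no-enzyme controls; 100% ≈ 2-fold over basal signal. Max response taken at 57 μM; three separate experiments.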
Target sequence in this assay (P14618 whole entry): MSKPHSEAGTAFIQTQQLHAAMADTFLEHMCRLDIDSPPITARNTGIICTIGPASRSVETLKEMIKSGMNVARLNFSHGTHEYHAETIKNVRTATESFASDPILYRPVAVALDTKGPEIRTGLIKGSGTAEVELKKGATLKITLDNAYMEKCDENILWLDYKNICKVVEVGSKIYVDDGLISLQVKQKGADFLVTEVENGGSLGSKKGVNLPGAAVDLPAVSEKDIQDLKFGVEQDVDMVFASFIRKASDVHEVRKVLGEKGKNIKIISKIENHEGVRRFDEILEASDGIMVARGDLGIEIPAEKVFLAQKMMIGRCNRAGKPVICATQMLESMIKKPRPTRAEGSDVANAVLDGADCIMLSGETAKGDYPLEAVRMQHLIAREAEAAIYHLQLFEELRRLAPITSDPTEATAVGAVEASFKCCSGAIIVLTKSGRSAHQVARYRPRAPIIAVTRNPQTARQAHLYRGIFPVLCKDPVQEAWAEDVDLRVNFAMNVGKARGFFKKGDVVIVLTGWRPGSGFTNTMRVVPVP

The target in assay [6] is T1, Pyruvate kinase PKM. Put plainly: Activation of PKM2 assessed as ATP product formation at 57 uM by luminescent pyruvate kinase-luciferase coupled assay relative to fructose-1,6-bis-phosphate. In a few lines: as §2
Target sequence in this assay (P14618 2-531 limits assumed): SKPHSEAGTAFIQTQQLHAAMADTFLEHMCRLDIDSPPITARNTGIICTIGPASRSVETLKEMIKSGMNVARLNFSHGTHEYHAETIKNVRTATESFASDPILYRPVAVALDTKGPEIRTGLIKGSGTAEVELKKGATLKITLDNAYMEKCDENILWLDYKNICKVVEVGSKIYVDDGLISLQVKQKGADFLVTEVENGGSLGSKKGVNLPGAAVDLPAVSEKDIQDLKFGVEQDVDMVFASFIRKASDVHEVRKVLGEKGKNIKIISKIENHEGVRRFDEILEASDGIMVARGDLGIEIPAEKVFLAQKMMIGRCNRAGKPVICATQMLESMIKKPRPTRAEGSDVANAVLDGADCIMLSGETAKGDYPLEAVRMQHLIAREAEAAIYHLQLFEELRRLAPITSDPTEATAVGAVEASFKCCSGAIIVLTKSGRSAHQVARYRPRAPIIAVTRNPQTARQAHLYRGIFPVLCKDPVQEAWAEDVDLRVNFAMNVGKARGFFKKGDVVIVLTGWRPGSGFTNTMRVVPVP
For assay [7], the target named is T1, Pyruvate kinase PKM. Description: Activation of PKM1 assessed as pyruvate formation by fluorescent pyruvate kinase-lactate dehydrogenase coupled assay.
Target sequence in this assay (P14618 2-531 limits assumed): as above
Assay [8] has as its target T1, Pyruvate kinase PKM. Put plainly: Activation of PKM1 assessed as ATP product formation by luminescent pyruvate kinase-luciferase coupled assay. In a few lines:
as §1
Target sequence in this assay (P14618 2-531 limits assumed): as above

Activity calls are given as the source filed them.

Pyruvate kinase PKLR (Homo sapiens), sequence (P30613 whole entry, looked up): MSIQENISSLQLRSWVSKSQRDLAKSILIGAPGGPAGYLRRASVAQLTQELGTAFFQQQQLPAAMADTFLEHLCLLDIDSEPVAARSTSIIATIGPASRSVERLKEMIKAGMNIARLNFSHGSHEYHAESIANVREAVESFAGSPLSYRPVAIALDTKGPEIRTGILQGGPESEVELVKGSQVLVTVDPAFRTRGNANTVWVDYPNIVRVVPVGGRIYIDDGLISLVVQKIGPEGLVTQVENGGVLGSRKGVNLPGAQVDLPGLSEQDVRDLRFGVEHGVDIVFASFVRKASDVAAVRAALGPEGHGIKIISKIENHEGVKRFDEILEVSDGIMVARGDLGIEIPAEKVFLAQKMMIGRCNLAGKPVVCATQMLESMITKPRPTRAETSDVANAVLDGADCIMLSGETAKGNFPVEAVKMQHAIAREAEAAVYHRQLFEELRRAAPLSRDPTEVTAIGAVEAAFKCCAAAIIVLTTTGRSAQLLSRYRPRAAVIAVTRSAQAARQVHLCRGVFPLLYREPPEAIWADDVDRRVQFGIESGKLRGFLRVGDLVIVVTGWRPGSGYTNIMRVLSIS

As for `O=S(=O)(NCCNS(=O)(=O)c1c(F)cccc1F)c1ccc2c(c1)OCCO2`, the Activity in assay [1] is less than 30%; in assay [2], less than 30%; in assay [3], less than 30%; in assay [4] it was less than 30%; at Pyruvate kinase PKM [6] it was 60.3%. The AC50 on Pyruvate kinase PKM [5] (read-out: AC50) is greater than 15 µM. For the same compound, the result at Pyruvate kinase PKM [7] and on Pyruvate kinase PKM [8] was inactive.

With `O=S(=O)(NC1CCN(S(=O)(=O)c2c(F)cccc2F)C1)c1ccc2c(c1)OCCO2` (stereo unspecified), the Activity in assay [1] is less than 30%; in assay [2], less than 30%; in assay [3], less than 30%; in assay [4] it was less than 30%; at Pyruvate kinase PKM [6], 83.7%. Also, the AC50 at Pyruvate kinase PKM [5] (read-out: AC50) was greater than 10 µM. In addition, the result at Pyruvate kinase PKM [7] and at Pyruvate kinase PKM [8] was inactive.

For the compound `O=S(=O)(NCC1CN(S(=O)(=O)c2ccc3c(c2)OCCO3)C1)c1c(F)cccc1F`, the Activity was less than 30% in assay [1]; less than 30% in assay [2]; less than 30% in assay [3]; less than 30% in assay [4]; 93.3% on Pyruvate kinase PKM [6]. The AC50 at Pyruvate kinase PKM [5] (read-out: AC50) stood at 4.47 µM. Further, the outcome on Pyruvate kinase PKM [7] and on Pyruvate kinase PKM [8] was inactive.

`O=S(=O)(NC1CCN(S(=O)(=O)c2ccc3c(c2)OCCO3)C1)c1c(F)cccc1F` (stereo unspecified): the Activity is less than 30% in assay [1]; less than 30% in assay [2]; less than 30% in assay [3]; less than 30% in assay [4]; 82.4% at Pyruvate kinase PKM [6]. Further, at Pyruvate kinase PKM [5] (read-out: AC50), the AC50 is greater than 15 µM. The outcome at Pyruvate kinase PKM [7] and on Pyruvate kinase PKM [8] was inactive.

In the case of `O=S(=O)(c1ccc2c(c1)OCCO2)N1CCN(S(=O)(=O)c2cccc[n+]2[O-])CC1`, the Activity in assay [1] was less than 30%; in assay [2] it was less than 30%; in assay [3], less than 30%; in assay [4], less than 30%; at Pyruvate kinase PKM [6], 81.5%. Besides, the AC50 at Pyruvate kinase PKM [5] (read-out: AC50) is greater than 10 µM. For the same compound, the outcome at Pyruvate kinase PKM [7] and at Pyruvate kinase PKM [8] was inactive.

With `O=S(=O)(NCC1CN(S(=O)(=O)c2c(F)cccc2F)C1)c1ccc2c(c1)OCCO2`, the Activity in assay [1] is less than 30%; in assay [2] it was less than 30%; in assay [3], less than 30%; in assay [4] it was less than 30%; at Pyruvate kinase PKM [6], 108%. At Pyruvate kinase PKM [5] (read-out: AC50), the AC50 was 3.05 µM. The result at Pyruvate kinase PKM [7] and at Pyruvate kinase PKM [8] was inactive.

`O=S(=O)(NC1CCN(S(=O)(=O)c2c(F)cccc2F)CC1)c1ccc2c(c1)OCCO2`: the Activity in assay [1], in assay [2], in assay [3] and in assay [4] was less than 30% in each case. In addition, the AC50 at Pyruvate kinase PKM [5] (read-out: AC50) was determined as 9 µM. The result on Pyruvate kinase PKM [7] and on Pyruvate kinase PKM [8] was inactive.

Regarding `O=S(=O)(N[C@H]1CC[C@@H](NS(=O)(=O)c2c(F)cccc2F)CC1)c1ccc2c(c1)OCCO2`, the Activity in assay [1] is less than 30%; in assay [2], less than 30%; in assay [3], less than 30%; in assay [4], less than 30%; at Pyruvate kinase PKM [6] it was 60.7%. Besides, the AC50 at Pyruvate kinase PKM [5] (read-out: AC50) was greater than 35 µM. Further, the result at Pyruvate kinase PKM [7] and at Pyruvate kinase PKM [8] was inactive.

For the compound `C[C@@H]1CN(S(=O)(=O)c2ccc3c(c2)OCCO3)CCN1S(=O)(=O)c1c(F)cccc1F`, the Activity in assay [1] is less than 30%; in assay [2] it was less than 30%; in assay [3], less than 30%; in assay [4], less than 30%; on Pyruvate kinase PKM [6] it was 108%. For the same compound, on Pyruvate kinase PKM [5] (read-out: AC50), the AC50 was found to be 2.93 µM. Besides, the result on Pyruvate kinase PKM [7] and on Pyruvate kinase PKM [8] was inactive.

With `O=C(c1c(F)cccc1F)N1CCN(S(=O)(=O)c2ccc3c(c2)OCCO3)CC1`, the Activity in assay [1], in assay [2], in assay [3] and in assay [4] was less than 30% each time. Besides, the AC50 result at Pyruvate kinase PKM [5] is “Not Active”. For the same compound, the result at Pyruvate kinase PKM [6], on Pyruvate kinase PKM [7] and on Pyruvate kinase PKM [8] was inactive.

For the compound `C[C@H]1CN(S(=O)(=O)c2ccc3c(c2)OCCO3)CCN1S(=O)(=O)c1c(F)cccc1F`, the Activity in assay [1] is less than 30%; in assay [2] it was less than 30%; in assay [3], less than 30%; in assay [4] it was less than 30%; on Pyruvate kinase PKM [6] it was 108%. Moreover, the AC50 on Pyruvate kinase PKM [5] (read-out: AC50) worked out at 9.18 µM. Moreover, the outcome on Pyruvate kinase PKM [7] and at Pyruvate kinase PKM [8] was inactive.

`O=S(=O)(c1ccc2c(c1)OCCCO2)N1CCN(S(=O)(=O)c2c(F)cccc2F)CC1`: the Activity in assay [1] was less than 30%; in assay [2], less than 30%; in assay [3], less than 30%; in assay [4] it was less than 30%; on Pyruvate kinase PKM [6], 100%. The result on Pyruvate kinase PKM [7] and at Pyruvate kinase PKM [8] was inactive.

Regarding `O=S(=O)(c1cccc(C(F)(F)F)c1)N1CCN(S(=O)(=O)c2ccc3c(c2)OCCO3)CC1`, the Activity is less than 30% in assay [1]; less than 30% in assay [2]; less than 30% in assay [3]; less than 30% in assay [4]; 39.3% at Pyruvate kinase PKM [6]. Further, the result at Pyruvate kinase PKM [7] and on Pyruvate kinase PKM [8] was inactive.

As to `COc1ccc(S(=O)(=O)N2CCN(S(=O)(=O)c3c(F)cccc3F)CC2)cc1`, the Activity in assay [1] is less than 30%; in assay [2], less than 30%; in assay [3] it was less than 30%; in assay [4], less than 30%; on Pyruvate kinase PKM [6], 102%. In addition, the outcome at Pyruvate kinase PKM [7] and at Pyruvate kinase PKM [8] was inactive.

`O=S(=O)(NCCCCNS(=O)(=O)c1c(F)cccc1F)c1ccc2c(c1)OCCO2`: the Activity was less than 30% in assay [1]; less than 30% in assay [2]; less than 30% in assay [3]; less than 30% in assay [4]; 113% on Pyruvate kinase PKM [6]. Further, the result on Pyruvate kinase PKM [7] and at Pyruvate kinase PKM [8] was inactive.

For the compound `O=S(=O)(c1ccccc1)N1CCN(S(=O)(=O)c2ccc3c(c2)OCCO3)CC1`, the Activity is less than 30% in assay [1]; less than 30% in assay [2]; less than 30% in assay [3]; less than 30% in assay [4]; 108% at Pyruvate kinase PKM [6]. Further, the outcome at Pyruvate kinase PKM [7] and on Pyruvate kinase PKM [8] was inactive.

Take `O=C1CN(S(=O)(=O)c2c(F)cccc2F)CCN1S(=O)(=O)c1ccc2c(c1)OCCO2`: the Activity in assay [1] was less than 30%; in assay [2] it was less than 30%; in assay [3] it was less than 30%; in assay [4] it was less than 30%; at Pyruvate kinase PKM [6] it was 105%. The outcome at Pyruvate kinase PKM [7] and at Pyruvate kinase PKM [8] was inactive.

On to `O=C(c1ccc2c(c1)OCCO2)N1CCN(S(=O)(=O)c2c(F)cccc2F)CC1`, for which the Activity in assay [1], in assay [2], in assay [3] and in assay [4] was less than 30% throughout. Moreover, at Pyruvate kinase PKM [5], the AC50 entry is on record as “Not Active”. In addition, the outcome on Pyruvate kinase PKM [6], at Pyruvate kinase PKM [7] and on Pyruvate kinase PKM [8] was inactive.

Turning to `O=S(=O)(c1c(F)cccc1F)C1CCN(S(=O)(=O)c2ccc3c(c2)OCCO3)CC1`, the Activity was less than 30% in assay [1]; less than 30% in assay [2]; less than 30% in assay [3]; less than 30% in assay [4]; 104% at Pyruvate kinase PKM [6]. The result on Pyruvate kinase PKM [7] and on Pyruvate kinase PKM [8] was inactive.

For `O=S(=O)(NC1CCN(S(=O)(=O)c2ccc3c(c2)OCCO3)CC1)c1c(F)cccc1F`, the Activity in assay [1] is less than 30%; in assay [2], less than 30%; in assay [3], less than 30%; in assay [4], less than 30%; at Pyruvate kinase PKM [6], 101%. At Pyruvate kinase PKM [5] (read-out: AC50), the AC50 was determined as 3.69 µM. Further, the result at Pyruvate kinase PKM [7] and at Pyruvate kinase PKM [8] was inactive.

`O=S(=O)(c1ccc2c(c1)OCCO2)C1CCN(S(=O)(=O)c2c(F)cccc2F)CC1`: the Activity in assay [1] was less than 30%; in assay [2], less than 30%; in assay [3], less than 30%; in assay [4], less than 30%; on Pyruvate kinase PKM [6], 110%. The outcome on Pyruvate kinase PKM [7] and on Pyruvate kinase PKM [8] was inactive.

On to `O=S(=O)(c1ccc2c(c1)OCCO2)N1CCN(S(=O)(=O)c2cc(F)c(F)cc2F)CC1`, for which the Activity in assay [1] is less than 30%; in assay [2] it was less than 30%; in assay [3], less than 30%; in assay [4] it was less than 30%; at Pyruvate kinase PKM [6] it was 105%. Besides, the result at Pyruvate kinase PKM [7] and on Pyruvate kinase PKM [8] was inactive.

Broadly, the AC50 is the concentration at which the activity in the assay is half-maximal.
